Reference: ChEMBL document CHEMBL3259728, “Design, synthesis and biological evaluation of some novel substituted quinazolines as antitumor agents” (2014)

Key:
Type in all cases: functional
[1] = Growth inhibition of human HOP92 cells at 10 uM after 48 hrs by SRB assay; details: HOP-92, 48 h, read-out: GI
How it was run: (§1)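 NCI-60 primary one-dose screen run at the US NCI, with human tumour lines from nine cancer types. Compound added once at 10^-5 M, followed by 48 h incubation. End point was sulforhodamine B protein staining read spectrophotometrically. Result given as percent growth of treated cells against untreated controls, reported as % growth inhibition.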

[2] = tested on: SK-MEL-2; assay: Growth inhibition of human SK-MEL-2 cells at 10 uM after 48 hrs by SRB assay; details: SK-MEL-2, 48 h, read-out: GI; how it was run: as §1
[3] = tested on: Malme-3M; assay: Growth inhibition of human MALME-3M cells at 10 uM after 48 hrs by SRB assay; details: read-out: GI; how it was run: as §1
[4] = tested on: SF-268; assay: Growth inhibition of human SF268 cells at 10 uM after 48 hrs by SRB assay; details: SF-268, 48 h, read-out: GI; how it was run: as §1
[5] = tested on: CAKI-1; assay: Growth inhibition of human CAKI-1 cells at 10 uM after 48 hrs by SRB assay; details: CAKI-1, 48 h, read-out: GI
How it was run: (§2)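 NCI primary one-dose screen. A single concentration of 10^-5 M was added to the cell culture, followed by 48 h incubation and an SRB protein-dye endpoint read spectrophotometrically. Results are growth percentage relative to untreated control cells, reported as % growth inhibition.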

[6] = Growth inhibition of human HCT15 cells at 10 uM after 48 hrs by SRB assay; details: HCT-15, 48 h, read-out: GI; how it was run: as §1
[7] = Growth inhibition of human OVCAR8 cells at 10 uM after 48 hrs by SRB assay; details: OVCAR-8, 48 h, read-out: GI; how it was run: as §1
[8] = Growth inhibition of human NCI-ADR-RES cells at 10 uM after 48 hrs by SRB assay; details: read-out: GI; how it was run: as §1
[9] = tested on: A498; assay: Growth inhibition of human A498 cells at 10 uM after 48 hrs by SRB assay; details: A498, 48 h, read-out: GI; how it was run: as §2
[10] = tested on: T47D; assay: Growth inhibition of human T47D cells at 10 uM after 48 hrs by SRB assay; details: read-out: GI; how it was run: as §1
[11] = tested on: MCF7; assay: Growth inhibition of human MCF7 cells at 10 uM after 48 hrs by SRB assay; details: MCF7, 48 h, read-out: GI; how it was run: as §1
[12] = tested on: TK-10; assay: Growth inhibition of human TK10 cells at 10 uM after 48 hrs by SRB assay; details: TK-10, 48 h, read-out: GI; how it was run: as §1
[13] = tested on: SN12C; assay: Growth inhibition of human SN12C cells at 10 uM after 48 hrs by SRB assay; details: read-out: GI; how it was run: as §1
[14] = Growth inhibition of human UO31 cells at 10 uM after 48 hrs by SRB assay; details: UO-31, 48 h, read-out: GI; how it was run: as §1
[15] = tested on: HCT-116; assay: Growth inhibition of human HCT116 cells at 10 uM after 48 hrs by SRB assay; details: HCT-116, 48 h, read-out: GI; how it was run: as §1
[16] = tested on: SK-MEL-28; assay: Growth inhibition of human SK-MEL-28 cells at 10 uM after 48 hrs by SRB assay; details: SK-MEL-28, 48 h, read-out: GI; how it was run: as §1
[17] = tested on: NCI-H522; assay: Growth inhibition of human NCI-H522 cells at 10 uM after 48 hrs by SRB assay; details: NCI-H522, 48 h, read-out: GI; how it was run: as §1
[18] = Growth inhibition of human Hs578T cells at 10 uM after 48 hrs by SRB assay; details: Hs-578T, read-out: GI; how it was run: as §1
[19] = tested on: U-251; assay: Growth inhibition of human U251 cells at 10 uM after 48 hrs by SRB assay; details: U-251, 48 h, read-out: GI; how it was run: as §1
[20] = tested on: MDA-MB-435; assay: Growth inhibition of human MDA-MB-435 cells at 10 uM after 48 hrs by SRB assay; details: MDA-MB-435, 48 h, read-out: GI; how it was run: as §1
[21] = tested on: NCI-H23; assay: Growth inhibition of human NCI-H23 cells at 10 uM after 48 hrs by SRB assay; details: NCI-H23, 48 h, read-out: GI; how it was run: as §1
[22] = tested on: DU-145; assay: Growth inhibition of human DU145 cells at 10 uM after 48 hrs by SRB assay; details: DU-145, 48 h, read-out: GI; how it was run: as §1
[23] = Growth inhibition of human UACC62 cells at 10 uM after 48 hrs by SRB assay; details: UACC-62, 48 h, read-out: GI; how it was run: as §1
[24] = Growth inhibition of human OVCAR3 cells at 10 uM after 48 hrs by SRB assay; details: OVCAR-3, 48 h, read-out: GI; how it was run: as §1
[25] = tested on: COLO 205; assay: Growth inhibition of human COLO205 cells at 10 uM after 48 hrs by SRB assay; details: COLO 205, 48 h, read-out: GI; how it was run: as §2
[26] = tested on: HT-29; assay: Growth inhibition of human HT-29 cells at 10 uM after 48 hrs by SRB assay; details: HT-29, 48 h, read-out: GI; how it was run: as §1
[27] = tested on: CCRF-CEM; assay: Growth inhibition of human CCRF-CEM cells at 10 uM after 48 hrs by SRB assay; details: read-out: GI; how it was run: as §2
[28] = tested on: NCI-H460; assay: Growth inhibition of human NCI-H460 cells at 10 uM after 48 hrs by SRB assay; details: NCI-H460, 48 h, read-out: GI; how it was run: as §1
[29] = tested on: 786-0; assay: Growth inhibition of human 786-0 cells at 10 uM after 48 hrs by SRB assay; details: 786-0, 48 h, read-out: GI; how it was run: as §2
[30] = tested on: RPMI-8226; assay: Growth inhibition of human RPMI8226 cells at 10 uM after 48 hrs by SRB assay; details: RPMI-8226, 48 h, read-out: GI; how it was run: as §1
[31] = Growth inhibition of human OVCAR5 cells at 10 uM after 48 hrs by SRB assay; details: OVCAR-5, 48 h, read-out: GI; how it was run: as §1
[32] = tested on: HOP-62; assay: Growth inhibition of human HOP62 cells at 10 uM after 48 hrs by SRB assay; details: HOP-62, 48 h, read-out: GI; how it was run: as §1
[33] = tested on: KM12; assay: Growth inhibition of human KM12 cells at 10 uM after 48 hrs by SRB assay; details: KM12, 48 h, read-out: GI; how it was run: as §1
[34] = tested on: SW-620; assay: Growth inhibition of human SW620 cells at 10 uM after 48 hrs by SRB assay; details: SW-620, 48 h, read-out: GI; how it was run: as §1
[35] = tested on: PC-3; assay: Growth inhibition of human PC3 cells at 10 uM after 48 hrs by SRB assay; details: PC-3, 48 h, read-out: GI; how it was run: as §1
[36] = tested on: ACHN; assay: Growth inhibition of human ACHN cells at 10 uM after 48 hrs by SRB assay; details: read-out: GI; how it was run: as §2
[37] = Growth inhibition of human BT549 cells at 10 uM after 48 hrs by SRB assay; details: BT-549, 48 h, read-out: GI; how it was run: as §2
[38] = tested on: M14; assay: Growth inhibition of human M14 cells at 10 uM after 48 hrs by SRB assay; details: M14, 48 h, read-out: GI; how it was run: as §1
[39] = tested on: SNB-75; assay: Growth inhibition of human SNB75 cells at 10 uM after 48 hrs by SRB assay; details: SNB-75, 48 h, read-out: GI; how it was run: as §1

| SMILES | inhibition of growth at 10 µM [1] [%] | inhibition of growth at 10 µM [2] [%] | inhibition of growth at 10 µM [3] [%] | inhibition of growth at 10 µM [4] [%] | inhibition of growth at 10 µM [5] [%] | inhibition of growth at 10 µM [6] [%] | inhibition of growth at 10 µM [7] [%] | inhibition of growth at 10 µM [8] [%] | inhibition of growth at 10 µM [9] [%] | inhibition of growth at 10 µM [10] [%] | inhibition of growth at 10 µM [11] [%] | inhibition of growth at 10 µM [12] [%] | inhibition of growth at 10 µM [13] [%] | inhibition of growth at 10 µM [14] [%] | inhibition of growth at 10 µM [15] [%] | inhibition of growth at 10 µM [16] [%] | inhibition of growth at 10 µM [17] [%] | inhibition of growth at 10 µM [18] [%] | inhibition of growth at 10 µM [19] [%] | inhibition of growth at 10 µM [20] [%] | other results |
| --- | --- | --- | --- | --- | --- | --- | --- | --- | --- | --- | --- | --- | --- | --- | --- | --- | --- | --- | --- | --- | --- |
| Cc1ccc(C(=O)Nc2ccc(Cl)cc2C(=O)NCc2ccccc2)cc1 | < 10 | 49 | 12 | < 10 | 23 | 43 | 13 | 28 | 21 | < 10 | 47 | < 10 | < 10 | 24 | 11 | 17 | 47 | 21 | 19 | 98 | inhibition of growth at 10 µM [21]: < 10%; inhibition of growth at 10 µM [22]: < 10%; inhibition of growth at 10 µM [23]: 30%; inhibition of growth at 10 µM [24]: < 10%; inhibition of growth at 10 µM [25]: < 10%; inhibition of growth at 10 µM [26]: 77%; inhibition of growth at 10 µM [27]: 27%; inhibition of growth at 10 µM [28]: < 10%; inhibition of growth at 10 µM [29]: < 10%; inhibition of growth at 10 µM [30]: 23%; inhibition of growth at 10 µM [31]: < 10%; inhibition of growth at 10 µM [32]: 12%; inhibition of growth at 10 µM [33]: 40%; inhibition of growth at 10 µM [34]: 42%; inhibition of growth at 10 µM [35]: 24%; inhibition of growth at 10 µM [36]: 14%; inhibition of growth at 10 µM [37]: < 10%; inhibition of growth at 10 µM [38]: 26%; inhibition of growth at 10 µM [39]: 33% |
| Cc1ccc(C(=O)Nc2ccc(Cl)cc2C(=O)Nc2ccccn2)cc1 | < 10 | < 10 | < 10 | 13 | 20 | 14 | < 10 | < 10 | 39 | 20 | 19 | < 10 | < 10 | 13 | < 10 | < 10 | 22 | < 10 | < 10 | 19 | inhibition of growth at 10 µM [21]: < 10%; inhibition of growth at 10 µM [22]: 11%; inhibition of growth at 10 µM [23]: 16%; inhibition of growth at 10 µM [24]: 12%; inhibition of growth at 10 µM [25]: < 10%; inhibition of growth at 10 µM [26]: 14%; inhibition of growth at 10 µM [27]: 29%; inhibition of growth at 10 µM [28]: < 10%; inhibition of growth at 10 µM [29]: < 10%; inhibition of growth at 10 µM [30]: 15%; inhibition of growth at 10 µM [31]: < 10%; inhibition of growth at 10 µM [32]: < 10%; inhibition of growth at 10 µM [33]: 11%; inhibition of growth at 10 µM [34]: < 10%; inhibition of growth at 10 µM [35]: 23%; inhibition of growth at 10 µM [36]: < 10%; inhibition of growth at 10 µM [37]: < 10%; inhibition of growth at 10 µM [38]: < 10%; inhibition of growth at 10 µM [39]: 24% |
| Cc1ccc(-c2nc3ccc(Cl)cc3c3nnnn23)cc1 | < 10 | < 10 | < 10 | < 10 | 25 | < 10 | < 10 | < 10 | 11 | 23 | < 10 | < 10 | 16 | 24 | < 10 | < 10 | 21 | < 10 | < 10 | 13 | inhibition of growth at 10 µM [21]: < 10%; inhibition of growth at 10 µM [22]: < 10%; inhibition of growth at 10 µM [23]: 18%; inhibition of growth at 10 µM [24]: 11%; inhibition of growth at 10 µM [25]: < 10%; inhibition of growth at 10 µM [26]: < 10%; inhibition of growth at 10 µM [27]: < 10%; inhibition of growth at 10 µM [28]: < 10%; inhibition of growth at 10 µM [29]: < 10%; inhibition of growth at 10 µM [30]: < 10%; inhibition of growth at 10 µM [31]: < 10%; inhibition of growth at 10 µM [32]: 51%; inhibition of growth at 10 µM [33]: < 10%; inhibition of growth at 10 µM [34]: 17%; inhibition of growth at 10 µM [35]: 18%; inhibition of growth at 10 µM [36]: < 10%; inhibition of growth at 10 µM [37]: < 10%; inhibition of growth at 10 µM [38]: < 10%; inhibition of growth at 10 µM [39]: < 10% |
